In ChEMBL document CHEMBL1154044, “5-Nitro-2-furyl derivative actives against Trypanosoma cruzi: preliminary in vivo studies” (Eur J Med Chem, 2009):
Active and inactive are the calls of the source. The calls are words filed in the database; no cut-off is given here.

Assays:
[1] = system: Mus musculus; assay: Toxicity in CD1 mouse heart at 450 mg/kg, po after 3 days by histological study; type: organism-based; design: dose 450 mg/kg, route oral; settings: in vivo, 72 h
How it was run: (§1)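 Healthy female CD1 mice (20–22 g), 5–7 per group, given a single oral (intragastric) or i.p. dose in saline:Tween 80 (4:1) vehicle. Sacrificed on day 3 after ether anaesthesia. Organs fixed in 10% aqueous formalin for histology. Scored against untreated animals from no change to +++ (many changes).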

[2] = system: Mus musculus; assay: Toxicity in CD1 mouse heart at 300 mg/kg, ip after 3 days by histological study; type: organism-based; design: dose 300 mg/kg, route intraperitoneal; settings: in vivo, 72 h; how it was run: as §1
[3] = system: Mus musculus; assay: Toxicity in CD1 mouse lung at 450 mg/kg, po after 3 days by histological study; type: organism-based; design: dose 450 mg/kg, route oral; settings: in vivo, 72 h; how it was run: as §1
[4] = system: Mus musculus; assay: Toxicity in CD1 mouse lung at 300 mg/kg, ip after 3 days by histological study; type: organism-based; design: dose 300 mg/kg, route intraperitoneal; settings: in vivo, 72 h; how it was run: as §1
[5] = system: Mus musculus; assay: Toxicity in CD1 mouse brain at 450 mg/kg, po after 3 days by histological study; type: organism-based; design: dose 450 mg/kg, route oral; settings: in vivo, 72 h; how it was run: as §1
[6] = system: Mus musculus; assay: Toxicity in CD1 mouse brain at 300 mg/kg, ip after 3 days by histological study; type: organism-based; design: dose 300 mg/kg, route intraperitoneal; settings: in vivo, 72 h; how it was run: as §1
[7] = system: Trypanosoma cruzi; assay: Antitrypanosomal activity against Trypanosoma cruzi infected in po dosed CD1 mouse assessed as prevention of inflammatory infiltrates in heart administered daily for 14 days measured on day 45; type: functional, organism-based
How it was run: (§2)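 T. cruzi, a Uruguayan patient isolate, was inoculated intradermally into 2-month-old female CD1 mice (20–22 g). Dosing began on day 15 after parasitaemia was observed. Drugs were suspended in saline:Tween 80 (4:1) and given by intragastric syringe once daily for 14 days, with untreated controls. On day 45 after treatment start, heart and muscle sections were scored by two independent observers for amastigotes and inflammatory infiltrates. Groups had 5–7 mice.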

[8] = system: Trypanosoma cruzi; assay: Antitrypanosomal activity against Trypanosoma cruzi infected in po dosed CD1 mouse assessed as prevention of amastigote nest in heart administered daily for 14 days measured on day 45; type: functional, organism-based; how it was run: as §2
[9] = system: Trypanosoma cruzi; assay: Antitrypanosomal activity against Trypanosoma cruzi infected in po dosed CD1 mouse assessed as prevention of inflammatory infiltrates in smooth muscle administered daily for 14 days measured on day 45; type: functional, organism-based; settings: Muscle tissue; how it was run: as §2
[10] = system: Trypanosoma cruzi; assay: Antitrypanosomal activity against Trypanosoma cruzi infected in po dosed CD1 mouse assessed as prevention of amastigote nest in smooth muscle administered daily for 14 days measured on day 45; type: functional, organism-based; settings: Muscle tissue; how it was run: as §2
[11] = system: Trypanosoma cruzi; assay: Growth inhibition of Trypanosoma cruzi Tulahuen 2 epimastigote at 5 uM after 5 days; type: functional; settings: Trypanosoma cruzi, Tulahuen 2, 120 h; read-out: GI
[12] = system: Mus musculus; assay: Toxicity in CD1 mouse assessed as survival at 450 mg/kg, po after 3 days; type: organism-based; design: dose 450 mg/kg, route oral; settings: in vivo, 72 h
How it was run: (§3)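 Healthy 2-month-old female CD1 mice (20–22 g), groups of 5–7, given one oral dose by intragastric syringe or one i.p. injection. Compound suspended in saline:Tween 80 (4:1) with sonication just before dosing; vehicle-treated controls included. Weighed and observed daily over 3 days for skin, physical aspect, activity and faeces; survival recorded at day 3.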

[13] = system: Mus musculus; assay: Toxicity in CD1 mouse assessed as increase in weight respect to day zero at 300 mg/kg, ip after 3 days; type: organism-based; design: dose 300 mg/kg, route intraperitoneal; settings: in vivo, 72 h
How it was run: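 Healthy 2-month-old female CD1 mice (20–22 g, 5–7 per group) received one dose. Oral doses of 450 or 300 mg/kg were given by intragastric syringe; i.p. doses of 300 or 150 mg/kg by injection. Drugs were suspended in saline:Tween 80 (4:1), and a vehicle-only control was included. Mice were weighed and observed daily for 3 days. Weight change is expressed as percent relative to day zero.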

[14] = system: Mus musculus; assay: Toxicity in CD1 mouse assessed as survival at 300 mg/kg, ip after 3 days; type: organism-based; design: dose 300 mg/kg, route intraperitoneal; settings: in vivo, 72 h; how it was run: as §3
[15] = system: Mus musculus; assay: Toxicity in CD1 mouse assessed as leukocyte level at 450 mg/kg, po after 3 days; type: organism-based; design: dose 450 mg/kg, route oral; settings: in vivo, 72 h
How it was run: (§4)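 Healthy female CD1 mice (5–7 per group) received a single oral dose of 450 mg/kg or an i.p. dose of 300 mg/kg, with vehicle controls. On day 3 they were sacrificed under ether anaesthesia. Blood was drawn from the subclavian artery and kept at 0 °C in EDTA or heparin. Leukocytes, haemoglobin, haematocrit, GPT and GOT were measured within 24 h and compared with normal ranges.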

[16] = system: Mus musculus; assay: Toxicity in CD1 mouse assessed as leukocyte level at 300 mg/kg, ip after 3 days; type: organism-based; design: dose 300 mg/kg, route intraperitoneal; settings: in vivo, 72 h; how it was run: as §4
[17] = system: Mus musculus; assay: Toxicity in CD1 mouse assessed as haemoglobin level at 450 mg/kg, po after 3 days; type: organism-based; design: dose 450 mg/kg, route oral; settings: in vivo, 72 h; how it was run: as §4
[18] = system: Mus musculus; assay: Toxicity in CD1 mouse assessed as haemoglobin level at 300 mg/kg, ip after 3 days; type: organism-based; design: dose 300 mg/kg, route intraperitoneal; settings: in vivo, 72 h; how it was run: as §4
[19] = system: Mus musculus; assay: Toxicity in CD1 mouse assessed as glutamic-pyruvate transaminase level at 450 mg/kg, po after 3 days; type: organism-based; design: dose 450 mg/kg, route oral; settings: in vivo, 72 h; how it was run: as §4
[20] = system: Mus musculus; assay: Toxicity in CD1 mouse assessed as glutamic-pyruvate transaminase level at 300 mg/kg, ip after 3 days; type: organism-based; design: dose 300 mg/kg, route intraperitoneal; settings: in vivo, 72 h; how it was run: as §4
[21] = system: Mus musculus; assay: Toxicity in CD1 mouse assessed as glutamic-oxalacetate transaminase level at 450 mg/kg, po after 3 days; type: organism-based; design: dose 450 mg/kg, route oral; settings: in vivo, 72 h; how it was run: as §4
[22] = system: Mus musculus; assay: Toxicity in CD1 mouse liver at 300 mg/kg, ip after 3 days by histological study; type: organism-based; design: dose 300 mg/kg, route intraperitoneal; settings: in vivo, 72 h; how it was run: as §1
[23] = system: Mus musculus; assay: Toxicity in CD1 mouse assessed as glutamic-oxalacetate transaminase level at 300 mg/kg, ip after 3 days; type: organism-based; design: dose 300 mg/kg, route intraperitoneal; settings: in vivo, 72 h; how it was run: as §4
[24] = system: Mus musculus; assay: Toxicity in CD1 mouse liver at 450 mg/kg, po after 3 days by histological study; type: organism-based; design: dose 450 mg/kg, route oral; settings: in vivo, 72 h; how it was run: as §1
[25] = system: Mus musculus; assay: Toxicity in CD1 mouse intestine at 450 mg/kg, po after 3 days by histological study; type: organism-based; design: dose 450 mg/kg, route oral; settings: in vivo, 72 h; how it was run: as §1
[26] = system: Mus musculus; assay: Toxicity in CD1 mouse intestine at 300 mg/kg, ip after 3 days by histological study; type: organism-based; design: dose 300 mg/kg, route intraperitoneal; settings: in vivo, 72 h; how it was run: as §1
[27] = system: Mus musculus; assay: Toxicity in CD1 mouse kidney at 450 mg/kg, po after 3 days by histological study; type: organism-based; design: dose 450 mg/kg, route oral; settings: in vivo, 72 h; how it was run: as §1
[28] = system: Mus musculus; assay: Toxicity in CD1 mouse kidney at 300 mg/kg, ip after 3 days by histological study; type: organism-based; design: dose 300 mg/kg, route intraperitoneal; settings: in vivo, 72 h; how it was run: as §1
[29] = system: Mus musculus; assay: Toxicity in CD1 mouse assessed as increase in weight respect to day zero at 450 mg/kg, po after 3 days; settings: in vivo, 72 h

For CCCCCCNC(=O)N/N=C/C=C/c1ccc([N+](=O)[O-])o1, the Activity [1] was “Non-toxic”, the Activity [2] was “Non-toxic” and the Activity [3] was “Non-toxic”. The Activity [4] was “Non-toxic”, the Activity [5] was “Non-toxic” and the Activity [6] was “Non-toxic”. For the same compound, the Activity [7] was “Active”, the Activity [8] was “Active” and the Activity [9] was “Active”. For the same compound, the Activity [10] was “Active”, the inhibition of growth at 5 µM [11] was 82% and the Activity [12] was “Non-toxic”. The Activity [13] was 8%, the Activity [14] was “Non-toxic” and the Activity [15] was 32400 µL⁻¹. It also gave an Activity [16] of 31700 µL⁻¹, an Activity [17] of 16.3 g/dL and an Activity [18] of 12.8 g/dL. The Activity [19] was 29.4 IU/L, the Activity [20] was 76.2 IU/L and the Activity [21] was 94.1 IU/L. For the same compound, the Activity [22] was “Toxic”, the Activity [23] was 109 IU/L and the Activity [24] was “Toxic”. The Activity [25] was “Non-toxic”, the Activity [26] was “Non-toxic” and the Activity [27] was “Non-toxic”. For the same compound, the Activity [28] was “Toxic” and the Activity [29] was 21%.
